Source: ChEMBL document CHEMBL4316638, “Bioactive Meroterpenoids and Isocoumarins from the Mangrove-Derived Fungus Penicillium sp. TGM112” (J Nat Prod, 2019)
In brackets after ≈: the same amount, converted by molar mass. Activity calls are given as the source filed them. The calls are words filed in the database; no cut-off is given here.

What was measured:
Helicoverpa armigera = assay: Insecticidal activity against Helicoverpa armigera hubner measured every other day for 8 days starting from 2 days post dosing; type: functional, organism-based
How it was run: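 Neonate H. armigera larvae fed artificial diet dosed with serial dilutions of compound (1 mg/mL in DMSO) at 200, 100, 50, 25 and 12.5 μL/well in six-well plates; three groups of three larvae, 3 replicates per treatment. Held at 25 ± 1 °C, 80% relative humidity. Dead larvae counted on days 2, 4, 6, 8. DMSO negative, azadirachtin positive, plain diet blank controls.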

RAW264.7 = assay: Inhibition of LPS-induced nitric oxide production in mouse RAW264.7 cells preincubated for 30 mins followed by LPS-stimulation and measured after 24 hrs by Griess assay; type: functional, cell-based
How it was run: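 RAW264.7 macrophages seeded at 50 000 cells/well and grown 24 h, then exposed to compound for 30 min at 37 °C before LPS (100 ng/mL) co-incubation for 24 h. Nitrite in supernatant measured by Griess reagent (10 min mixing), absorbance 540 nm. Compounds from 10 mM DMSO stocks; final DMSO ≤0.1%. Dexamethasone positive control. Triplicate runs; IC50 calculated.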

A549 = assay: Cytotoxicity against human A549 cells measured after 7 days by MTT assay; type: functional, cell-based
HeLa = assay: Cytotoxicity against human HeLa cells measured after 7 days by MTT assay; type: functional, cell-based
HepG2 = assay: Cytotoxicity against human HepG2 cells measured after 7 days by MTT assay; type: functional, cell-based
Escherichia coli = assay: Antibacterial activity against Escherichia coli ATCC 25922 by microplate assay; type: functional, organism-based
Staphylococcus aureus [1] = assay: Antibacterial activity against Staphylococcus aureus ATCC 25923 by microplate assay; type: functional, organism-based
Staphylococcus aureus [2] = assay: Antibacterial activity against methicillin-resistant Staphylococcus aureus ATCC 33591 by microplate assay; type: functional, organism-based
How it was run: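 MRSA (ATCC 33591) was one strain in a panel of six pathogenic bacteria: four general and two marine Vibrio. Assayed by the microplate method, with ciprofloxacin as positive control.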

Bacillus cereus = assay: Antibacterial activity against Bacillus cereus ATCC 11778 by microplate assay; type: functional, organism-based
Vibrio parahaemolyticus = assay: Antibacterial activity against Vibrio parahaemolyticus ATCC 17802 by microplate assay; type: functional, organism-based
Vibrio alginolyticus = assay: Antibacterial activity against Vibrio alginolyticus ATCC 17749 by microplate assay; type: functional, organism-based; details: NBRC 15630 = ATCC 17749
Caenorhabditis elegans = assay: Insecticidal activity against Caenorhabditis elegans measured at 12 […]; type: functional, organism-based
How it was run: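 L1 C. elegans (30−40 worms/well) in S medium with E. coli OP50 and chloramphenicol, exposed to compound at 40, 20, 10, 5, 1 and 0 μg/mL diluted in filter-sterilized M-9; 3 replicates per treatment. Plates sealed, kept at 24 °C for 60 h in the dark; dead larvae counted at 12, 24, 36, 48, 60. M-9 negative control, levamisole 1 mg/mL positive control.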

| Structure (SMILES) | IC50 (Helicoverpa armigera) | inhibition (RAW264.7) | Activity (A549) | Activity (HeLa) | Activity (HepG2) | Activity (Escherichia coli) | Activity (Staphylococcus aureus [1]) | Activity (Staphylococcus aureus [2]) | Activity (Bacillus cereus) | Activity (Vibrio parahaemolyticus) | Activity (Vibrio alginolyticus) | EC50 (Caenorhabditis elegans) |
| --- | --- | --- | --- | --- | --- | --- | --- | --- | --- | --- | --- | --- |
| C/C=C(\C)C(=O)O[C@H]1C[C@@H](OC(C)=O)[C@@]2(C(=O)OC)CO[C@H]3[C@@H](O)[C@@](C)([C@]45O[C@@]4(C)[C@H]4C[C@@H]5O[C@@H]5OC=C[C@@]54O)[C@H]4[C@]1(CO[C@]4(O)C(=O)OC)[C@@H]32 [AZADIRACTIN] | 25 µg/mL (≈ 34.7 µM) | – | – | – | – | – | – | – | – | – | – | – |
| C[C@@H](O)CCC[C@@H]1Cc2c(O)ccc(O)c2C(=O)O1 | 100 µg/mL (≈ 376 µM) | inactive | inactive | inactive | inactive | inactive | inactive | inactive | inactive | inactive | inactive | – |
| CC(=O)CCC[C@@H]1Cc2cccc(O)c2C(=O)O1 | – | inactive | inactive | inactive | inactive | inactive | inactive | inactive | inactive | inactive | inactive | – |
| C=C1[C@@]23C(=O)O[C@H](C)[C@@]2(O)C(=O)O[C@]1(C)[C@@H](O)C1=C(C)[C@]2(CCC(=O)OC2(C)C)CC[C@@]13C | 100 µg/mL (≈ 217 µM) | inactive | inactive | inactive | inactive | inactive | inactive | inactive | inactive | inactive | inactive | 19.5 µg/mL (≈ 42.3 µM) |
| C=C1[C@]2(C)C(=O)[C@]3(O)[C@@H](C)OC(=O)[C@]13[C@@]1(C)CC[C@@]3(C=CC(=O)OC3(C)C)C(C)=C1[C@@H]2OC(C)=O | – | inactive | inactive | inactive | inactive | inactive | inactive | inactive | inactive | inactive | inactive | – |
| C[C@@H](O)CCC[C@H]1OC(=O)c2c(O)cccc2[C@@H]1O | 100 µg/mL (≈ 376 µM) | inactive | inactive | inactive | inactive | inactive | inactive | inactive | inactive | inactive | inactive | – |
| C=C1[C@@]23C(=O)O[C@H](C)[C@]24O[C@@]2(C(=C)[C@]5(CCC(=O)OC5(C)C)C[C@@H](O)[C@]32C)[C@H](OC(C)=O)[C@@]1(C)OC4=O | 50 µg/mL (≈ 96.8 µM) | inactive | inactive | inactive | inactive | inactive | inactive | inactive | inactive | inactive | inactive | – |
| COc1ccc2c(c1O)C(=O)O[C@H](CCCO)C2 | – | inactive | inactive | inactive | inactive | inactive | inactive | inactive | inactive | inactive | inactive | – |
| C=C1[C@@]23C(=O)O[C@H](C)[C@@]2(O)C(=O)O[C@]1(C)[C@@H](OC(C)=O)C1=C(C)[C@]2(CCC(=O)OC2(C)C)CC[C@@]13C | 50 µg/mL (≈ 99.5 µM) | inactive | inactive | inactive | inactive | inactive | inactive | inactive | inactive | inactive | inactive | – |
| C=C1[C@@]23C(=O)O[C@H](C)[C@]24O[C@@]2(C(=C)[C@]5(C=CC(=O)OC5(C)C)CC[C@]32C)[C@H](O)[C@@]1(C)OC4=O | – | inactive | inactive | inactive | inactive | inactive | inactive | inactive | inactive | inactive | inactive | 38.2 µg/mL (≈ 83.7 µM) |
| COC(=O)CC[C@@H]1Cc2ccc(O)c(OC)c2C(=O)O1 | 200 µg/mL (≈ 714 µM) | inactive | inactive | inactive | inactive | inactive | inactive | inactive | inactive | inactive | inactive | – |
| CC(=O)OCCC[C@@H]1Cc2cccc(O)c2C(=O)O1 | – | inactive | inactive | inactive | inactive | inactive | inactive | inactive | inactive | inactive | inactive | – |
| C[C@H](O)CCC[C@@H]1C[C@@H]2C[C@@H](O)CC(O)=C2C(=O)O1 | 200 µg/mL (≈ 740 µM) | inactive | inactive | inactive | inactive | inactive | inactive | inactive | inactive | inactive | inactive | – |
| COc1c(O)ccc2c1C(=O)O[C@H](CCCC(C)=O)C2 | – | inactive | inactive | inactive | inactive | inactive | inactive | inactive | inactive | inactive | inactive | – |
| COc1c(O)ccc2c1C(=O)O[C@H](CCC[C@@H](C)O)C2 | – | inactive | inactive | inactive | inactive | inactive | inactive | inactive | inactive | inactive | inactive | – |
| c1ccc([C@H]2CN3CCSC3=N2)cc1 [LEVAMISOLE] | – | – | – | – | – | – | – | – | – | – | – | 4.8 µg/mL (≈ 23.5 µM) |
| CC(=O)CCC[C@@H]1C[C@@H]2C[C@@H](O)CC(O)=C2C(=O)O1 | 200 µg/mL (≈ 745 µM) | inactive | inactive | inactive | inactive | inactive | inactive | inactive | inactive | inactive | inactive | – |
| C=C1[C@@]23C(=O)O[C@H](C)[C@@]2(O)C(=O)O[C@]1(C)[C@@H](O)C1=C2COC4CC(=O)OC(C)(C)[C@@]24CC[C@@]13C (some centres undefined) | – | inactive | inactive | inactive | inactive | inactive | inactive | inactive | inactive | inactive | inactive | 19.1 µg/mL (≈ 40.3 µM) |
| C=C1[C@@]23C(=O)O[C@H](C)[C@]24O[C@@]2(C(=C)[C@]5(C=CC(=O)OC5(C)C)C[C@@H](O)[C@]32C)[C@H](OC(C)=O)[C@@]1(C)OC4=O | – | inactive | inactive | inactive | inactive | inactive | inactive | inactive | inactive | inactive | inactive | 20.6 µg/mL (≈ 40 µM) |
| O=C1O[C@H](CCCO)Cc2cccc(O)c21 | – | inactive | inactive | inactive | inactive | inactive | inactive | inactive | inactive | inactive | inactive | – |
